Ecoli WT expand = blocks growth of wild type E. coli BW25113; OD600 absorbance; growth inhibition, % at 100 µM; actives 0.15% (n = 98,000); AID 710;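 active means growth inhibition above about 50% at one test dose, limit read from the data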;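 further: growth measured after 20 h incubation at 37 °C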
tolC growth inh = blocks growth of E. coli BW25113 tolC mutant. AID 573. OD615. actives 2.2% (n = 65,000). growth inhibition, % at 10 µM (by protocol);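 active means growth inhibition at or above a cutoff equal to the mean over every tested compound plus 3 SD, cut at about 60% in these data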;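 further: growth measured after 20 h incubation at 37 °C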
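Test system: tolC-deleted E. coli BW25113 | Medium: LB with kanamycin 50 µg/mL | Compound dosing: Single concentration, 10 µM final per compound | Schedule: 37 °C, 20 h exposure | Measured by: OD at 615 nm | Evaluation: Percent growth inhibition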
HePTP inhibitor = blocks human HePTP tyrosine phosphatase | recombinant HePTP phosphatase activity, OD absorbance | P35236 | actives 0.64% (n = 110,000) | inhibition, % at 20 µM; in the data active means inhibition above about 50%;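 further: plate controls were vehicle for no effect and reference inhibitor for full effect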
Target sequence (P35236 whole entry, looked up): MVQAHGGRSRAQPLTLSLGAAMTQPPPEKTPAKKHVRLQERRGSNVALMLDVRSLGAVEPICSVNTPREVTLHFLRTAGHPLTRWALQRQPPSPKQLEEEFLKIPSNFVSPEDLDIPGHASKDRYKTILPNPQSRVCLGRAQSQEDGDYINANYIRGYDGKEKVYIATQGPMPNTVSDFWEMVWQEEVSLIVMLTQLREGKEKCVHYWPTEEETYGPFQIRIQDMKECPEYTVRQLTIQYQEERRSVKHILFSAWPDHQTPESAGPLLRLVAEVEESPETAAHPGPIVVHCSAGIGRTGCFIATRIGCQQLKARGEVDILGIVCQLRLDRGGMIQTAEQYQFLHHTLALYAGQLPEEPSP
PostGolgi ctrl = inhibits growth of the yeast control strain | actives 5% (n = 98,000) | inhibition, % at 10 µM | AID 738 | efflux-deficient yeast background strain, growth absorbance A615, 16 h
PostGolgi yeast = growth inhibition of a yeast mutant, post-Golgi transport screen; post-Golgi transport phenotypic cell assay; inhibition, % at 10 µM; actives 0.9% (n = 98,000); AID 739;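 further: yeast cells grown in 1536-well plates; yeast grown about 18 h at 30C before absorbance read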
PLAP act = activators of human placental alkaline phosphatase | actives 1.2% (n = 96,000) | purified PLAP enzyme, luminescent substrate read-out; hits give high values | activation fold at 20 µM; in the data active means activation fold above about 2
* = called active by the depositor; . = not tested or not shown. This is a sample that favours compounds with a hit; in the whole collection about 5.4% have one here. Unless noted, no stated cut-off is given here; in the data, active means inhibition above about 30%; inactive means the rest.

SMILES	Ecoli WT expand	tolC growth inh	HePTP inhibitor	PostGolgi ctrl	PostGolgi yeast	PLAP act
CC1CCCC(NS(=O)(=O)c2ccc3c(c2)OCCO3)C1C (stereo unspecified)	8	45	-3	55*	-7	0.9
CCOC(=O)c1cc(CC)sc1NC(=O)c1cc(NS(=O)(=O)c2ccc(Cl)cc2)ccc1Br	.	.	-16	.	.	.
COc1ccccc1C(=O)Nc1ccc(S(=O)(=O)Nc2cc(C)on2)cc1	4	-5	0	-6	1	1.1
COc1ccccc1OCc1ccc(C(=O)n2nc(C)c(Cl)c2C)o1	-3	-3	12	33*	-5	0.9
O=c1c2cc3ccccc3n2cnn1Cc1ccccc1F	5	75*	16	20	7	.
CCC(=O)N1CCc2cc(S(=O)(=O)NC(CC(C)C)C(=O)N3CCc4ccccc43)ccc21 (stereo unspecified)	-3	-3	2	12	-6	1
COc1ccc(N2C(=O)CSC2c2ccc3c(c2)OCO3)c(OC)c1 (stereo unspecified)	6	3	3	31*	5	1.1
N#CC1=C(N)N(c2ccccc2)C(c2cccc([N+](=O)[O-])c2)C1(C#N)C#N (stereo unspecified)	0	.	.	1	6	0.8
Cc1ccc(-c2nc(N)c3c(-c4ccc(C)cc4)nn(C(C)(C)C)c3n2)cc1	-7	.	.	1	-14	1
CCn1c(=O)c(C(=O)NC(C)C)c(O)c2ccccc21	-2	.	.	10	-8	1
Cc1cc(C)nc(Sc2c(C)nn(-c3ccccc3)c2C)n1	5	12	11	18	3	1.6
COc1ccc(-n2nc(C(=O)NCC(=O)NCC3CCCO3)c3ccccc3c2=O)c(OC)c1 (stereo unspecified)	1	-4	7	3	13	1.1
C/C(=C1/C(=O)N(c2nc3ccccc3s2)N=C1C(F)(F)F)N1CCCC1	.	.	-1	.	.	.
CC(=O)Nc1nonc1NC(=O)CSC1=NCCS1	-3	-7	12	-13	17	1.3
CCC(C(=O)c1ccc(O)cc1)c1ccccc1 (stereo unspecified)	14	22	2	36*	1	1
O=C1NN(c2ccc(F)c(Cl)c2)C(=O)/C1=C\c1ccco1	.	.	99*	.	.	.
COc1cc2c(cc1OC)CN(C(=O)CCCOc1ccc(Cl)cc1Cl)CC2	-25	.	.	38*	-1	1.8
Cc1ccc(Cl)cc1N1CCN(C(c2cccnc2)c2nnnn2C2CCCCC2)CC1 (stereo unspecified)	0	18	-14	37*	5	1.6
COC(=O)CN1C(c2ccccc2)=Nc2ccc(Cl)cc2C1c1ccccc1 (stereo unspecified)	-13	.	.	30*	8	1.5
Cc1cc(NCCCCO)n2c(nc3ccccc32)c1C#N	0	-13	3	8	6	1.2
CCN(CC)CCNC(=O)C(C(=O)c1ccccc1)n1ccccc1=O (stereo unspecified)	-14	32	9	6	1	0.9
Cc1csc(NC(=O)c2cccc(Cn3nc(C)c(Br)c3C)c2)n1	-1	73*	7	15	8	1.2
CCOc1ccc(NC(=O)C/C(N)=N/O)cc1	8	-15	5	-4	35*	1.1
O=C(O)c1cc(-c2ccc(/C=N/Nc3ccc([N+](=O)[O-])cn3)o2)ccc1Cl	.	.	12	.	.	.
O=C1CC(c2ccccc2)CC2=C1C(c1ccc(F)c(F)c1)Nc1ccccc1N2 (stereo unspecified)	.	.	8	.	.	.
SMILES	Ecoli WT expand	tolC growth inh	HePTP inhibitor	PostGolgi ctrl	PostGolgi yeast	PLAP act
Cc1cc(C)c(C#N)c(SCS(=O)Cc2ccccc2)n1 (stereo unspecified)	5	55	-2	-1	-2	1
S=c1[nH]nc(C23CC4CC(CC(C4)C2)C3)n1Cc1ccco1	1	34	5	45*	2	1.5
Cc1onc(-c2ccccc2)c1C(=O)Nc1sc2c(c1C(N)=O)CCC2	-4	16	6	37*	-3	1.1
Cc1ccc(/C(C#N)=C\c2cn(C)c3ccccc23)cc1	-10	44	-9	34*	-4	0.8
CCCc1ccc(Oc2c(-c3ccc(O)c(C)c3O)n[nH]c2C)cc1	10	48	-6	65*	80*	1.8
COc1ccc(NC(=O)COc2ccc(C)cc2C)cc1OC	.	.	-2	.	.	.
CCn1c(=O)cc(OCC(=O)NC2CCCCC2)c2ccccc21	-2	3	10	-2	-4	1.3
CCCC(C(=O)c1ccccc1)n1cncn1 (stereo unspecified)	0	-19	-6	-11	2	0.9
CCCc1cc(C(=O)Cc2ccc(C(=O)OCC)o2)c(O)cc1O	12	65*	10	31*	-1	8.6
Clc1cc(Br)ccc1OCCOCCN1CCOCC1	6	8	-8	14	53*	1.2
COc1ccccc1/C=C1\SC(=S)N(C(C(=O)O)C(C)C)C1=O (stereo unspecified)	.	.	8	.	.	.
COc1ccc(NC(=O)CN(C)S(=O)(=O)c2cccc3cccnc23)cc1	3	-1	3	17	9	1.1
COc1ccc(Cc2nn3c(-c4cc(OC)c(OC)c(OC)c4)nnc3s2)cc1	6	30	2	35*	19	1.7

Assay outcomes deposited in PubChem BioAssay by several laboratories.
